Assay outcomes from PubChem BioAssay.
Lipid droplet = hepatic lipid droplet formation modulation; AML12 mouse hepatocytes, oleate lipid droplets, BODIPY imaging; inhibition, % at 6.5 µM; 0.4% of 240,000 active; AID 1656;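 active means lipid droplet intensity inhibited by at least 50%, with more than 500 cells counted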
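Technique: fluorescence imaging, 20x objective, two fields per well / Assay system: AML12 hepatocytes (mouse) / Measure: % inhibition of lipid droplet signal / Doses: 6.5 µM single-point dosing / Incubation: overnight exposure / Reagent: 100 µM oleic acid challenge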
OPRM1-OPRD1 inv = inverse agonists of human mu-delta opioid receptor heterodimerization; P35372+P41143; cell-based MOR-DOR heterodimer luminescence, inverse agonism; inhibition, % at 9.3 µM; 0.21% of 340,000 active; AID 504357; in the data active means inhibition above about 22%, passing the limit was not always enough
Target sequence (P35372 whole entry, looked up): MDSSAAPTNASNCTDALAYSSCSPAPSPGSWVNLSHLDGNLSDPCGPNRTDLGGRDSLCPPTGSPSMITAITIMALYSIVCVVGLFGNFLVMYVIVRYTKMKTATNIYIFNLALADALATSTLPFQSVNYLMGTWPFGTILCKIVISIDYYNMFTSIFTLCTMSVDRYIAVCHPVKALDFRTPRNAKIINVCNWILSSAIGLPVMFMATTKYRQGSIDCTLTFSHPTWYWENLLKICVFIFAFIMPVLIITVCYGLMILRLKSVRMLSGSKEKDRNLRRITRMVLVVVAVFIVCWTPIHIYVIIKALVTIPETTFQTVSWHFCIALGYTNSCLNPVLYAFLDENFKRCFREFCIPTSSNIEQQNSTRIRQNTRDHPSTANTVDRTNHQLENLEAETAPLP
Target sequence (P41143 whole entry, looked up): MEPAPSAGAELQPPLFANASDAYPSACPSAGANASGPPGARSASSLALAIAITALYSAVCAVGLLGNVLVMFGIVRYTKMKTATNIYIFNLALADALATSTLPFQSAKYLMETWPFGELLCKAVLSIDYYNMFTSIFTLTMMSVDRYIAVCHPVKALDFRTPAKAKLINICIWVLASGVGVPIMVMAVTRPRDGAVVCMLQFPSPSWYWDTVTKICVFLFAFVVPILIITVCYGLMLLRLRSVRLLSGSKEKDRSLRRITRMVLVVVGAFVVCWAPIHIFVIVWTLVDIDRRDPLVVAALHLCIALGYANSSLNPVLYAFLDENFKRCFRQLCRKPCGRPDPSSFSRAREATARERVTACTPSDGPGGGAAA
MOR-DOR ag-1 = agonists of human mu-delta opioid receptor heterodimerization; AID 504326; activation, % at 9.3 µM; cells, OPRM1-OPRD1 heterodimerization, luminescence; 0.3% of 340,000 active; P35372+P41143
HTR5A inv ag = counter-screen for OPRM1-OPRD1 inverse agonists: human HTR5A inverse agonism. HTR5A cell line, luminescence. P47898. inhibition, % at 9.3 µM. AID 504634. 0.083% of 340,000 active; in the data active means inhibition mostly above about 23%, no sharp cut-off; inactive means mostly below about 18%
HTR5A ag ctr = activates human HTR5A in OPRM1-OPRD1 agonist counter-screen | 0.61% of 340,000 active | AID 504692 | P47898 | activation, % at 9.3 µM | HTR5A agonist assay, luminescence, cell-based; in the data active means activation mostly above about 9.5%, no sharp cut-off; inactive means mostly below about 7.6%
MOR-DOR ag-2 = counter-screen for HTR5A agonists: OPRM1-OPRD1 heterodimerization agonism | U2OS counter-screen cells, complementation luminescence, 3 h | activation, % at 9.3 µM | 13% of 800 active | shares compounds with HTR5A ag ctr | AID 504913
HTR5A ag conf = confirmation of human HTR5A agonists; 17% of 800 active; AID 504915; shares compounds with HTR5A ag ctr; activation, % at 9.3 µM; HTR5A agonist cell assay, luminescence; in the data active means activation above about 17%
A number is an active result; n = inactive; x = not tested or not shown. The list is not random: actives were taken first. Their share in the collection is about 1.4%. Unless noted, no stated cut-off is given here; in the data, active means activation above about 18%; inactive means the rest.

SMILES | Lipid droplet | OPRM1-OPRD1 inv | MOR-DOR ag-1 | HTR5A inv ag | HTR5A ag ctr | MOR-DOR ag-2 | HTR5A ag conf
Oc1c(Br)cc(Br)cc1CNc1cccc2cccnc12 | n | n | n | n | 16 | n | n
Cc1ccc(Nc2nc(N)nc(CN3CCCCCC3)n2)c(C)c1 | n | n | n | n | n | x | x
COc1ccc(/C=N/NC(=O)c2ccn[nH]2)cc1COc1ccc(Cl)cc1Cl | x | n | n | n | 26 | n | n
O=C(COc1ccc2c(c1)OCO2)Nc1ccc2c(c1)oc1ccccc12 | n | n | n | n | 16 | n | n
CC(C)(C)S(=O)N1Cc2cc(CO)ccc2[C@@H]1CCO (stereo not given in full) | x | n | n | n | n | x | x
O=C(c1ccc2c(Cl)c3c(nc2c1)CCCC3)N1CCN(c2ccc(F)cc2)CC1 | n | n | n | n | 16 | n | n
Cc1cc(C)n2nc(SCC(=O)NC3CCCCC3C)nc2n1 (stereo not given) | n | n | n | n | n | x | x
COc1ccc2c(c1)[nH]c1c(=O)n(/N=C/C3C(C)C=C(C)CC3C)c(=O)[nH]c12 (stereo not given) | n | n | n | n | n | x | x
CC1=NN(c2ccccc2)C(=O)/C1=C\C=C\c1ccccc1 | n | x | x | x | x | x | x
Cc1ccc(Cl)cc1N1CCN(S(=O)(=O)c2ccc(-c3ccc(=O)[nH]n3)o2)CC1 | n | n | n | n | n | x | x
CC(=O)CCn1cnc([N+](=O)[O-])n1 | n | n | n | n | 14.6 | 60.2 | n
COc1ccc(OCCC(=O)Nc2cc3c(cc2C(=O)O)OCCCO3)cc1 | x | n | n | n | 15 | n | n
COc1ccc(C(C)=O)cc1CS(=O)(=O)CC(=O)NCCc1c[nH]c2ccccc12 | x | n | n | n | 18 | n | n
O=C(NCc1ccccc1CN1CCCC1)c1cccc(N2CCCC2=O)c1 | x | n | n | n | n | x | x
CNC(=S)NNC(=O)CCn1nc(C)c(Br)c1C | n | n | n | n | n | x | x
COc1ccc(CC(=O)Nc2cccc(-c3nnc(-c4ccccc4)o3)c2)cc1OC | n | n | n | n | 16 | n | n
O=C(Nc1ncccn1)C1c2ccccc2Oc2ccccc21 | n | n | n | n | n | x | x
CCOC(=O)CNC(=O)C1COc2ccccc2O1 (stereo not given) | n | n | n | n | n | x | x
CC(C)c1ccc(C2c3[nH]c4ccccc4c3C[C@H]3C(=O)N(c4ccccc4C(=O)N4CCC(C(=O)O)CC4)C(=O)N23)cc1 (stereo not given in full) | n | n | n | n | n | x | x
COc1cc(Nc2ncnc(N)n2)cc(OC)c1 | n | n | n | n | n | x | x
CC1=NN(c2ccc(C)c(C)c2)C(=O)/C1=C\C=C\c1ccc([N+](=O)[O-])o1 | n | n | n | n | 16.2 | n | n
c1ccc(-c2cn(-c3ccccc3)c3ncnc(N4CCCCC4)c23)cc1 | n | n | n | n | n | x | x
CCOC(=O)c1c(-c2ccc(C)cc2)csc1NC(=O)c1cc2ccccc2oc1=O | x | n | n | n | 18 | n | n
Cc1ccc(NC(=O)C/C(N)=N/OC(=O)c2ccccc2)cc1 | n | n | n | n | 15 | n | n
CN(C)CCCN(C(=O)CCOc1ccccc1)c1nc2ccc(F)cc2s1 | n | n | n | n | 18 | n | n
SMILES | Lipid droplet | OPRM1-OPRD1 inv | MOR-DOR ag-1 | HTR5A inv ag | HTR5A ag ctr | MOR-DOR ag-2 | HTR5A ag conf
COc1ccccc1NC(=O)c1ccc(NC(=O)c2nc3nccc(C)n3n2)cc1 | x | n | n | n | n | x | x
COc1cccc(NC(=O)c2cc(-c3ccncc3)nc3c(C)cc(C)cc23)c1 | x | n | n | n | 16.4 | n | n
CCC(=O)N1CCN(c2nc(CC)nc3sc4c(c23)CCCC4)CC1 | n | n | n | n | n | x | x
Cc1ccc(Cn2c(=N)n(CC(=O)c3ccccc3)c3ccccc32)cc1 | n | n | n | n | 21 | n | n
COc1ccc(NC(=O)NCCN2CCN(c3cccc(Cl)c3)CC2)cc1 | n | n | n | n | 19.2 | n | 23.2
CCCCN(C)CCN1C(=O)C2C(C(=O)Nc3ccc(C)cc3)C3C=CC2(O3)C1C(=O)NC1CCCCC1 (stereo not given) | n | n | n | n | n | x | x
COc1ccc(-c2csc(NC(=O)c3ccccc3NS(=O)(=O)c3ccc(F)c(F)c3)n2)cc1 | n | n | n | n | 15 | 24 | n
O=C(Nc1ccccc1F)N1CCC(NC(=O)C23CC4CC(CC(C4)C2)C3)CC1 | n | n | n | n | n | x | x
O=C(COc1ccc(-c2ccccc2)cc1)N/N=C/c1cc(O)ccc1Br | n | n | n | n | 22 | 255 | n
CCCc1cc(C(=O)N2CCN(c3ccc(C(F)(F)F)cn3)CC2)sc1C | n | n | n | n | n | x | x
O=S(=O)(N/N=C\C=C\c1ccccc1)c1ccc(Cl)cc1 | x | n | n | n | 28 | n | 43
O=C(COC(=O)C1CCN(S(=O)(=O)c2cccs2)CC1)c1ccc2c(c1)OCCO2 | x | n | n | n | n | x | x
COC(=O)c1sccc1NC(=O)CC1C(=O)NCCN1C(=O)c1ccc(C)c(C)c1 (stereo not given) | n | n | n | n | n | x | x
CC(C)(C)OC(=O)C[C@@H]1C/C=C\C[C@@H](CC(=O)N[C@H](CO)Cc2ccccc2)C(=O)N2CCC[C@@H]2COC1=O | x | n | n | n | 16.4 | 22.7 | n
c1ccc(Cc2nnc(-c3ccccc3)o2)cc1 | n | n | n | n | 16 | n | n
CC(C)C(OC(=O)CN1C(=O)c2ccccc2C1=O)C(=O)NC1CCCCC1 (stereo not given) | n | n | n | n | 15 | n | n
CCN1C(=O)CC(c2ccc(OC(C)C)cc2)C1=O (stereo not given) | n | n | n | n | n | x | x
O=C(NCCc1cnc[nH]1)Nc1cccc(C(F)(F)F)c1 | n | n | n | n | 17.2 | n | n
CCOC(=O)c1ccc(Nc2nc(-c3cccnc3)nc3ccccc23)cc1 | x | n | n | n | 29 | n | n
COc1ccc(N2CCN(CCNC(=O)Nc3ccc(C)c(Cl)c3)CC2)cc1 | x | n | n | n | n | x | x
CC1=NNC(=O)/C1=C\c1cn(-c2ccccc2)nc1-c1cccs1 | n | n | n | n | 17 | n | n
Cc1ccc(S(=O)(=O)CCC(=O)OCC(=O)N2c3ccccc3CC2C)cc1 (stereo not given) | x | n | n | n | 29.0 | n | 33.1
Cc1ccccc1C(=O)NNC(=O)c1cccc([N+](=O)[O-])c1 | n | n | n | n | 17 | n | n
CC(OC(=O)c1ccc(Cl)nc1)C(=O)Nc1ccc2c(c1)OCO2 (stereo not given) | x | n | n | n | 19 | n | n
Cc1c(C(=O)c2no[n+]([O-])c2C(=O)c2cnn(C)c2C)cnn1C | x | n | n | n | 26 | n | n
COc1ccc(COC(=O)C2CCN(S(=O)(=O)c3ccc(OC)c(OC)c3)CC2)cc1 | x | n | n | n | n | x | x
Cc1ccnc(NC(=O)CCC(=O)N(CC(=O)NC(C)(C)C)c2ccc(F)c(Cl)c2)c1 | n | x | x | x | x | x | x
CC(=O)N1CCN(c2nnc(-c3ccc(C)cc3)c3ccccc23)CC1 | n | n | n | n | n | x | x
O=S(=O)(Nc1cccc(-c2ccc3nncn3n2)c1)c1ccccc1F | x | n | n | n | 20.1 | 18.4 | n
